In ChEMBL document CHEMBL1158134, “Low-abundance kutznerides from Kutzneria sp. 744” (2006):
≈ marks a conversion by molar mass, not a printed value. Calls of active or inactive are those of the source. The rule behind the calls is not given here.

What was measured:
Drechslera = assay: Antimicrobial activity against Drechslera sorokiniana at 27 to 28 degC after 48 hrs in dark; format: functional
In short: (§1)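 MIC by microtiter bioassay scoring inhibition of spore germination or cell growth. Compounds in MeOH were dried in the wells, then 100 µL of spore or cell suspension (10^4 spores/mL or cells/mL) in appropriate medium was added. The top concentration tested was 230 to 590 µM. Controls were untreated suspension and sterile medium. Growth was scored visually on a 0–3 scale. Run in triplicate, repeated once.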

Fusarium culmorum = assay: Antimicrobial activity against Fusarium culmorum at 27 to 28 degC after 72 hrs in dark; format: functional; in short: as §1
Candida albicans = assay: Antimicrobial activity against Candida albicans up to 590 uM at 37 degC after 24 hrs in dark; format: functional, organism-based; in short: as §1
Staphylococcus aureus = assay: Antimicrobial activity against Staphylococcus aureus at 37 degC after 24 hrs in dark; format: functional; in short: as §1
Aspergillus fumigatus = assay: Antimicrobial activity against Aspergillus fumigatus up to 590 uM at 27 to 28 degC after 96 hrs in dark; format: functional, organism-based; in short: as §1
[1] = tested on: Pectobacterium carotovorum; assay: Antimicrobial activity against Erwinia carotovora at 27 to 28 degC after 24 hrs in dark; format: functional; in short: as §1
[2] = tested on: Pseudomonas savastanoi pv. savastanoi; assay: Antimicrobial activity against Pseudomonas savastanoi pv. savastanoi up to 590 uM at 27 to 28 degC after 24 hrs in dark; format: functional, organism-based; in short: as §1

Structure (SMILES) | MIC (Drechslera) | MIC (Fusarium culmorum) | MIC (Staphylococcus aureus) | MIC [1] | Activity (Candida albicans) | Activity (Aspergillus fumigatus) | Activity [2]
COC[C@@H]1NC(=O)[C@@H]2CCC=NN2C(=O)[C@H](C(C)(C)C)OC(=O)[C@@H](C2(C)CC2)NC(=O)[C@@H]2C[C@@]3(O)c4ccc(Cl)c(Cl)c4N[C@H]3N2C(=O)[C@@H]([C@H](O)CC(=O)O)NC1=O [KUTZNERIDE 4] | > 590 µM | > 590 µM | 140 µM (≈ 119 µg/mL) | 120 µM (≈ 102 µg/mL) | inactive | inactive | inactive
COC[C@@H]1NC(=O)[C@@H]2CCCNN2C(=O)[C@H](C(C)C)OC(=O)[C@@H](C2(C)CC2)NC(=O)[C@@H]2C[C@@]3(O)c4ccc(Cl)c(Cl)c4N[C@H]3N2C(=O)[C@@H]([C@H](O)CC(=O)O)NC1=O [KUTZNERIDE 5] | > 240 µM | > 240 µM | 120 µM (≈ 101 µg/mL) | 120 µM (≈ 101 µg/mL) | – | – | –
COC[C@@H]1NC(=O)[C@@H]2C[C@@H](O)C=NN2C(=O)[C@H](C(C)(C)C)OC(=O)[C@@H](C2(C)CC2)NC(=O)[C@@H]2C[C@@]3(O)c4ccc(Cl)c(Cl)c4N[C@H]3N2C(=O)[C@@H]([C@H](O)CC(=O)O)NC1=O [KUTZNERIDE 6] | > 400 µM | > 230 µM | > 230 µM | > 230 µM | – | – | –
COC[C@@H]1NC(=O)[C@@H]2C[C@@H](Cl)CNN2C(=O)[C@H](C(C)(C)C)OC(=O)[C@@H](C2(C)CC2)NC(=O)[C@@H]2C[C@@]3(O)c4ccc(Cl)c(Cl)c4N[C@H]3N2C(=O)[C@@H]([C@H](O)CC(=O)O)NC1=O [KUTZNERIDE 8] | 230 µM (≈ 205 µg/mL) | 110 µM (≈ 97.8 µg/mL) | 6 µM (≈ 5.34 µg/mL) | 6 µM (≈ 5.34 µg/mL) | – | – | –
CN[C@@H]1[C@H](O[C@H]2[C@H](O[C@H]3[C@H](O)[C@@H](O)[C@H](N=C(N)N)[C@@H](O)[C@@H]3N=C(N)N)O[C@@H](C)[C@]2(O)C=O)O[C@@H](CO)[C@H](O)[C@H]1O [STREPTOMYCIN] | – | – | 17 µM (≈ 9.89 µg/mL) | – | – | – | –

Further lines, with some results ahead:

MIC (Drechslera) | MIC (Fusarium culmorum) | MIC (Staphylococcus aureus) | MIC [1] | Structure (SMILES) | Activity (Candida albicans) | Activity (Aspergillus fumigatus) | Activity [2]
4 µM (≈ 3.7 µg/mL) | 40 µM (≈ 37 µg/mL) | – | – | C[C@@H]1[C@H](O)[C@@H](C)/C=C/C=C/C=C/C=C/C=C/C=C/C=C/[C@H](O[C@@H]2O[C@H](C)[C@@H](O)[C@H](N)[C@@H]2O)C[C@@H]2O[C@](O)(C[C@@H](O)C[C@@H](O)[C@H](O)CC[C@@H](O)C[C@@H](O)CC(=O)O[C@H]1C)C[C@H](O)[C@H]2C(=O)O [AMPHOTERICIN B] | – | – | –
230 µM (≈ 197 µg/mL) | 210 µM (≈ 179 µg/mL) | 12 µM (≈ 10.3 µg/mL) | 60 µM (≈ 51.3 µg/mL) | COC[C@@H]1NC(=O)[C@@H]2CCCNN2C(=O)[C@H](C(C)(C)C)OC(=O)[C@@H](C2(C)CC2)NC(=O)[C@@H]2C[C@@]3(O)c4ccc(Cl)c(Cl)c4N[C@H]3N2C(=O)[C@@H]([C@@H](O)CC(=O)O)NC1=O [KUTZNERIDE 1] | inactive | inactive | inactive
110 µM (≈ 97.8 µg/mL) | 70 µM (≈ 62.2 µg/mL) | 6 µM (≈ 5.34 µg/mL) | 6 µM (≈ 5.34 µg/mL) | COC[C@@H]1NC(=O)[C@@H]2C[C@@H](Cl)CNN2C(=O)[C@H](C(C)(C)C)OC(=O)[C@@H](C2(C)CC2)NC(=O)[C@@H]2C[C@@]3(O)c4ccc(Cl)c(Cl)c4N[C@H]3N2C(=O)[C@@H]([C@@H](O)CC(=O)O)NC1=O [KUTZNERIDE 2] | inactive | inactive | inactive
260 µM (≈ 222 µg/mL) | 260 µM (≈ 222 µg/mL) | 9 µM (≈ 7.69 µg/mL) | 12 µM (≈ 10.3 µg/mL) | COC[C@@H]1NC(=O)[C@@H]2CCCNN2C(=O)[C@H](C(C)(C)C)OC(=O)[C@@H](C2(C)CC2)NC(=O)[C@@H]2C[C@@]3(O)c4ccc(Cl)c(Cl)c4N[C@H]3N2C(=O)[C@@H]([C@H](O)CC(=O)O)NC1=O [KUTZNERIDE 3] | inactive | inactive | inactive
> 420 µM | > 420 µM | 120 µM (≈ 101 µg/mL) | 180 µM (≈ 151 µg/mL) | COC[C@@H]1NC(=O)[C@@H]2CCCNN2C(=O)[C@H](C(C)C)OC(=O)[C@@H](C2(C)CC2)NC(=O)[C@@H]2C[C@@]3(O)c4ccc(Cl)c(Cl)c4N[C@H]3N2C(=O)[C@@H]([C@@H](O)CC(=O)O)NC1=O [KUTZNERIDE 7] | – | – | –
> 230 µM | > 230 µM | 60 µM (≈ 51.2 µg/mL) | 230 µM (≈ 196 µg/mL) | COC[C@@H]1NC(=O)[C@@H]2CCC=NN2C(=O)[C@H](C(C)(C)C)OC(=O)[C@@H](C2(C)CC2)NC(=O)[C@@H]2C[C@@]3(O)c4ccc(Cl)c(Cl)c4N[C@H]3N2C(=O)[C@@H]([C@@H](O)CC(=O)O)NC1=O [KUTZNERIDE 9] | – | – | –
